Numbered stars: 1 amine (or outer) side, 2 acyl side, 3 side chain; on linkers, the order of the positions; unused ones are H or OH. Square brackets hold non-standard residues; d marks the D form. Peptide text beside a SMILES is read from it. * marks the point of attachment. X2 = O=C(c1ccc(N[*:1])cc1-c1cccc2ccccc12)[*:2]; X1 = O=C(c1ccc(N[*:1])c(-c2ccccc2)c1)[*:2]; X3 = O=C(c1ccc(N[*:1])cc1-c1ccccc1)[*:2]; X4 = Cc1cc(C(=O)[*:2])ccc1N[*:1]; NHBn = c1ccc(CN*)cc1
Biological target: RAC-alpha serine/threonine-protein kinase (Homo sapiens, UniProt P31749)
Sequence (P31749 whole entry): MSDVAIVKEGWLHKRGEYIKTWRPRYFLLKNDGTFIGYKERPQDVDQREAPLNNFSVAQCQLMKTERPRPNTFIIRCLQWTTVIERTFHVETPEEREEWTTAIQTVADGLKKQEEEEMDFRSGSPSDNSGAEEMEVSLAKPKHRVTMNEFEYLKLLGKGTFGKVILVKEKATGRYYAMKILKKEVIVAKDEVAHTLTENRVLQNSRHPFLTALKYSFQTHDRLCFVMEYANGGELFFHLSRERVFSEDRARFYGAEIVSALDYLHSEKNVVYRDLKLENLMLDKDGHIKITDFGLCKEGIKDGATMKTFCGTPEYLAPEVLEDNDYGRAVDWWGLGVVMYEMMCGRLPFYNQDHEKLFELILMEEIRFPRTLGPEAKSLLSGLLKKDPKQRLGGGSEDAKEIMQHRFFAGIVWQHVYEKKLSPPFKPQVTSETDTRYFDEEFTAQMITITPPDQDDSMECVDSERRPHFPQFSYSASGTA
Assay: Inhibition of Akt1 by fluorescence polarization assay
How it was run: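 Substrate 100 nM 5FAM-labelled GSK3-derived peptide, ATP 5 μM, inhibitor added from DMSO stock. Incubated 1 h at room temperature, then quenched with IMAP binding solution. Phosphorylation read by fluorescence polarization; IC50 determined.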

Structure (SMILES) | IC50
CC(C)c1ccc(CN(Cc2ccc(C(C)C)cc2)c2ccc(NC(=O)c3ccc(NC(=O)CNC(=N)N)c(-c4ccc5ccccc5c4)c3)cc2)cc1 | 17 µM
CC(=O)N[C@@H](CCCNC(=N)N)C(=O)Nc1ccc(C(=O)N[C@H](C(=O)N[C@@H](Cc2ccccc2)C(=O)NCc2ccccc2)C(C)C)cc1-c1ccccc1 | 288 µM
CC(C)c1ccc(-c2cc(C(=O)Nc3ccc(N(Cc4ccccc4)Cc4ccccc4)cc3)ccc2NCCNC(=N)N)cc1 | 52 µM
N=C(N)NCCNc1ccc(C(=O)Nc2ccc(N(Cc3ccccc3)Cc3ccccc3)cc2)cc1-c1ccccc1 | 84 µM
N=C(N)NCCNc1ccc(C(=O)Nc2ccc(N(Cc3ccccc3)Cc3ccccc3)cc2)cc1-c1ccc2ccccc2c1 | 44 µM
N#Cc1ccc(CN(Cc2ccc(C#N)cc2)c2ccc(NC(=O)c3ccc(NC(=O)CNC(=N)N)c(-c4ccc5ccccc5c4)c3)cc2)cc1 | 12 µM
Cc1ccc(CN(Cc2ccc(C)cc2)c2ccc(NC(=O)c3ccc(NCCNC(=N)N)c(-c4ccccc4)c3)cc2)cc1 | 215 µM
N=C(N)NCCNc1ccc(C(=O)Nc2ccc(N(Cc3ccc4ccccc4c3)Cc3ccc4ccccc4c3)cc2)cc1-c1ccccc1 | 23 µM
CC(C)c1ccc(CN(Cc2ccc(C(C)C)cc2)c2ccc(NC(=O)c3ccc(NCCNC(=N)N)c(-c4ccc5ccccc5c4)c3)cc2)cc1 | 38 µM
N=C(N)NCCNc1ccc(C(=O)Nc2ccc(N(Cc3ccc(F)cc3)Cc3ccc(F)cc3)cc2)cc1-c1ccccc1 | 55 µM
N#Cc1ccc(CN(Cc2ccc(C#N)cc2)c2ccc3[nH]c(-c4ccc(NC(=O)CN=C(N)N)cc4)cc3c2)cc1 | 32 µM
N#Cc1ccc(CN(Cc2ccc(C#N)cc2)c2ccc(NC(=O)c3ccc(NCCNC(=N)N)c(-c4ccccc4)c3)cc2)cc1 | 19 µM
CC(C)c1ccc(CN(Cc2ccc(C(C)C)cc2)c2ccc(NC(=O)c3ccc(NCCNC(=N)N)c(-c4ccccc4)c3)cc2)cc1 | 28 µM
N#Cc1ccc(-c2cc(C(=O)Nc3ccc(N(Cc4ccccc4)Cc4ccccc4)cc3)ccc2NCCNC(=N)N)cc1 | 78 µM
N=C(N)NCCNc1ccc(C(=O)Nc2ccc(N(Cc3cccc4ccccc34)Cc3cccc4ccccc34)cc2)cc1-c1ccccc1 | 43 µM
COC(=O)c1ccc(-c2cc(C(=O)Nc3ccc(N(Cc4ccccc4)Cc4ccccc4)cc3)ccc2NCCNC(=N)N)cc1 | 158 µM
CC(=O)Nc1ccc(-c2cc(C(=O)Nc3ccc(N(Cc4ccccc4)Cc4ccccc4)cc3)ccc2NCCNC(=N)N)cc1 | 253 µM
N=C(N)NCCNc1ccc(C(=O)Nc2ccc(N(Cc3ccccc3)Cc3ccccc3)cc2)cc1-c1ccc(-c2ccccc2)cc1 | 83 µM
NC(N)=NCC(=O)Nc1ccc(-c2cc3cc(N(Cc4ccccc4)Cc4ccccc4)ccc3[nH]2)cc1 | 126 µM
CC(=O)N[C@@H](CCCNC(=N)N)C(=O)Nc1ccc(C(=O)Nc2ccc3c(c2)c(=O)n(Cc2ccccc2)c(=O)n3Cc2ccccc2)cc1 | 232 µM
Cc1cccc(CN(Cc2cccc(C)c2)c2ccc(NC(=O)c3ccc(NCCNC(=N)N)c(-c4ccccc4)c3)cc2)c1 | 152 µM
CC(=O)N[C@@H](CCCNC(=N)N)C(=O)Nc1ccc(C(=O)Nc2ccc3c(=O)n(Cc4ccccc4)c(=O)n(Cc4ccccc4)c3c2)cc1 | 112 µM
CC(=O)N[C@@H](CCCNC(=N)N)C(=O)Nc1ccc(C(=O)N[C@H](C(=O)N[C@@H](Cc2ccccc2)C(=O)NCc2ccccc2)C(C)C)c(-c2ccccc2)c1 | 173 µM
N#Cc1ccc(CN(Cc2ccc(C#N)cc2)c2ccc(NC(=O)c3ccc(NCCNC(=N)N)c(-c4ccc5ccccc5c4)c3)cc2)cc1 | 17 µM
N=C(N)NCCNc1ccc(C(=O)Nc2ccc(N(Cc3ccc(-c4ccccc4)cc3)Cc3ccc(-c4ccccc4)cc3)cc2)cc1-c1ccccc1 | 84 µM
N=C(N)NCCNc1ccc(C(=O)Nc2ccc(N(Cc3ccccc3)Cc3ccccc3)cc2)cc1 | 96 µM
CC(=O)NCC(=O)N[C@@H](CCCNC(=N)N)C(=O)N1CCC[C@H]1C(=O)N[C@@H](CCCNC(=N)N)C(=O)Nc1ccc(C(=O)N[C@H](C(=O)N[C@@H](Cc2ccccc2)C(=O)NCc2ccccc2)C(C)C)cc1-c1ccccc1 (Ac-GRPR[X1]VF-NHBn) | > 500 µM
CC(=O)NCC(=O)N[C@@H](CCCNC(=N)N)C(=O)N1CCC[C@H]1C(=O)N[C@@H](CCCNC(=N)N)C(=O)Nc1ccc(C(=O)N[C@H](C(=O)N[C@@H](Cc2ccccc2)C(=O)NCc2ccccc2)C(C)C)c(-c2cccc3ccccc23)c1 (Ac-GRPR[X2]VF-NHBn) | 78 µM
CC(=O)NCC(=O)N[C@@H](CCCNC(=N)N)C(=O)N1CCC[C@H]1C(=O)N[C@@H](CCCNC(=N)N)C(=O)Nc1ccc(C(=O)N[C@H](C(=O)N[C@@H](Cc2ccccc2)C(=O)NCc2ccccc2)C(C)C)c(-c2ccccc2)c1 (Ac-GRPR[X3]VF-NHBn) | 16 µM
CC(=O)NCC(=O)N[C@@H](CCCNC(=N)N)C(=O)N1CCC[C@H]1C(=O)N[C@@H](CCCNC(=N)N)C(=O)Nc1ccc(C(=O)N[C@H](C(=O)N[C@@H](Cc2ccccc2)C(=O)NCc2ccccc2)C(C)C)cc1C (Ac-GRPR[X4]VF-NHBn) | 50 µM

Reference: ChEMBL document CHEMBL1152730, “Non-peptidic substrate-mimetic inhibitors of Akt as potential anti-cancer agents” (Bioorg Med Chem, 2009)
